Converted amounts (≈) assume the structure as drawn. “And” between values parts separate entries of the source, which are not always exact repeats. Equal values may be shown once. “Also recorded” adds a separate entry of the source. Read-outs that look alike come from different tables or passages of the source.
Experiments:
[1] = target: T1, N. gonorrhoeae LOS sialyltransferase (Lst) (Neisseria gonorrhoeae, UniProt P72074); assay: Utilization of CMP-NulO as substrate by LOS sialyltransferase; assay type: biochemical; conditions: transfer of NulO to LNnT LOS
T1 sequence (P72074 whole entry): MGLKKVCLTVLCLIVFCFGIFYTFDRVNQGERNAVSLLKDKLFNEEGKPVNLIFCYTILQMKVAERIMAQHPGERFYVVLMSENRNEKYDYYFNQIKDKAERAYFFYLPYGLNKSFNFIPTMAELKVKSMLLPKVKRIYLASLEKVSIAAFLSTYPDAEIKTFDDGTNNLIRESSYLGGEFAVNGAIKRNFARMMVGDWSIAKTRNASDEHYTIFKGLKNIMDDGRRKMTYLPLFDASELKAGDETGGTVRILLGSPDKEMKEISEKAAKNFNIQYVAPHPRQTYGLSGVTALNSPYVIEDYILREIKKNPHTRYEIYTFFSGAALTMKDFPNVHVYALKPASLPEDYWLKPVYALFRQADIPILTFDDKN

[2] = tested on: N. gonorrhoeae F62 ΔlgtD; assay: Serum bactericidal assay with pooled normal human serum; assay type: cell-based, Neisseria gonorrhoeae; conditions: CMP-NulO added 15 min before or 15 min after CMP-Neu5Ac; 3.3% and 10% NHS
[3] = tested on: N. gonorrhoeae H041; assay: Mouse vaginal colonization model, wild-type BALB/c mice; assay type: in vivo; conditions: strain H041; for Efficacy in clearing gonococcal colonization: 10 µg intravaginally daily, wild-type BALB/c mice; for First day with significantly lower CFU counts than saline control: 10 µg/d intravaginally, two-way ANOVA, Dunnett
[4] = tested on: N. gonorrhoeae H041; conditions: intravaginal administration; cited from earlier work
[5] = Stability of CMP-NulOs in solution; assay type: physicochemical
[6] = tested on: N. gonorrhoeae strain H041; assay: Mouse vaginal colonization model, human FH/C4BP transgenic mice; assay type: in vivo
Summary of the method: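 Premarin-treated human FH/C4BP transgenic BALB/c mice, 6-8 weeks old and in diestrus, were infected intravaginally with strain H041 (n=6/group). Test compound was given intravaginally once daily, starting 2 h before infection; the 10 µg dose was given as 1 mg/ml in sterile H2O. Saline was the vehicle control. Bacterial burden was followed over time, and areas under the curve were compared by nonparametric rank sum test.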

[7] = tested on: N. gonorrhoeae; assay: Mouse vaginal colonization model, Cmah−/− mice; assay type: in vivo
[8] = tested on: N. gonorrhoeae F62 ΔlgtD; assay: Silver-stained SDS-PAGE of LOS; assay type: cell-based, Neisseria gonorrhoeae; conditions: media containing CMP-NulO 100 µg/ml
Summary of the method: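 F62 ΔlgtD was grown in liquid media with or without test compound. Protease K-treated (100 µg/ml) lysates were run on 16.5% Tris-Tricine gels with Tris-Tricine cathode buffer, and LOS was silver-stained. Slower LOS mobility than bacteria grown without test compound was taken to indicate NulO addition.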

[9] = target: T1, N. gonorrhoeae LOS sialyltransferase (Lst); conditions: tested as CMP salts; cited from earlier work
[10] = tested on: FH purified from human plasma; assay: Factor H binding to bacteria by flow cytometry; conditions: for FH binding (fluorescence) relative to that seen with Neu5Ac substituted LOS / Decrease in FH binding fluorescence relative to Neu5Ac: NulO capped LNnT LOS
[11] = tested on: FH purified from human plasma; conditions: compared with Neu5Ac; cited from earlier work
[12] = tested on: N. gonorrhoeae F62 ΔlgtD; conditions: bacteria fed with the CMP salts; cited from earlier work
[13] = tested on: N. gonorrhoeae; conditions: cited from earlier work; for Eradication of oropharyngeal infection: men who have sex with men and commercial sex workers
[14] = tested on: N. gonorrhoeae; conditions: cited from earlier work
[15] = F62 ΔlgtD grown with the CMP-NulO

With [N-]=[N+]=N[C@@H](C1O[C@](OP(=O)(O)OC[C@H]2O[C@@H](n3ccc(N)nc3=O)C(O)C2O)(C(=O)O)CC(O)[C@H]1O)[C@H](O)CO (stereo partly drawn) [CMP-Kdn7N3] the “Substrate for Lst” value [1] was “served as substrates for Lst” and the “Prevention of Neu5Ac-mediated serum resistance” value (shortened to “Prevention”) [2] was “ineffective in preventing CMP-Neu5Ac-mediated serum resistance”.

For Nc1ccn([C@@H]2O[C@H](COP(=O)(O)O[C@@]3(C(=O)O)C[C@H](O)[C@@H](O)[C@H]([C@H](O)[C@H](O)CO)O3)[C@@H](O)[C@H]2O)c(=O)n1 [CMP-Kdn, CMP-ketodeoxynonulosonate], the “Efficacy in clearing gonococcal colonization” value [3] was “equally efficacious; also recorded: as efficacious as CMP-Leg5,7Ac2”, the “First day with significantly lower CFU counts than saline control” value [3] was 2 days and the “Substrate for Lst” value [1] was “served as substrates for Lst”. For the same compound, the “Prevention” value [2] was “effectively prevented Neu5Ac-mediated serum resistance only when added first”.

In the case of CC(=O)N[C@@H]([C@@H]1O[C@](OP(=O)(O)OC[C@H]2O[C@@H](n3ccc(N)nc3=O)[C@H](O)[C@@H]2O)(C(=O)O)C[C@H](O)[C@H]1NC(C)=O)[C@@H](C)O [CMP-Leg5,7Ac2], the “Efficacy in clearing gonococcal colonization” value [3] is given as “equally efficacious”, the “First day with significantly lower CFU counts than saline control” value [3] is given as 1 days and the “Duration and burden of vaginal colonization of multidrug-resistant N. gonorrhoeae in mice” value [4] is given as “decreased the duration and reduced the burden of vaginal colonization”. The “Percentage of intact CMP-NulO relative to t0” value ([5]; 6 weeks at 4 °C, pH 7) was “Greater than 90%”, the “Percentage of intact CMP-NulO relative to t0” value ([5]; 1 h, pH 4 (data not shown)) was “greater than 50%” and the “Percentage of intact CMP-NulO relative to t0” value ([5]; 4 h, pH 4, 37 °C) was 4%. For the same compound, the “Percentage of intact CMP-NulO relative to t0” value ([5]; 24 h at 37 °C, pH 5) was “about 54%”, the “Percentage of intact CMP-NulO relative to t0” value ([5]; 3 days at 20 °C, pH 7) was “Greater than 90%” and the “Relative stability over all test conditions” value ([5]; descending order: CMP-Leg5,7Ac2, CMP-Neu5Ac9N3, CMP-Neu5Ac, CMP-Kdn, pH 4-7, 4-37 °C) was “most stable”. For the same compound, the Efficacy ([6]; 1 µg/day intravaginally) was “ineffective”, the Efficacy ([6]; 5 µg/day intravaginally) was “progressively increasing efficacy; also recorded: cleared infection significantly faster” and the Efficacy ([6]; 10 µg/day intravaginally) was “progressively increasing efficacy; also recorded: cleared infection significantly faster”. The “AUC (log10 CFU)” value ([7]; strain 398078, 10 µg daily) was “zero”, the “Detection of bacteria in treated animals on day 1” value ([7]; strain 398078, swabs taken 24 h after infection, 10 µg daily) was “unable to detect” and the “Efficacy (rate of clearance and bacterial burden compared to saline)” value ([7]; strains F62 ΔlgtD and H041, 10 µg daily intravaginally) was “effective against both strains”. For the same compound, the “Prevention” value [2] was “blocked CMP-Neu5Ac-mediated serum resistance when added after CMP-Neu5Ac”.

In the case of CC(=O)NC1C(OC(C)=O)CC(OP(=O)(O)OCC2OC(n3ccc(N)nc3=O)C(O)C2O)(C(=O)O)OC1C(O)C(O)CO (stereo not drawn) [CMP-Neu4,5Ac2], the “Migration of LOS on silver-stained 16.5% Tricine gel” value [8] is reported as “no change in migration of LOS”.

For CC(=O)N[C@H]1[C@H]([C@H](O)[C@H](O)COC(C)=O)O[C@@](OP(=O)(O)OC[C@H]2O[C@@H](n3ccc(N)nc3=O)[C@H](O)[C@@H]2O)(C(=O)O)C[C@@H]1O [CMP-Neu5,9Ac2], the “Efficacy in clearing gonococcal colonization” value [3] was “ineffective” and the “Prevention” value [2] was “rendered F62 ΔlgtD susceptible to 10% NHS, but not 3.3% NHS”.

With CC(=O)N[C@H]1[C@H]([C@H](O)[C@H](O)CN=[N+]=[N-])OC(OP(=O)(O)OC[C@H]2O[C@@H](n3ccc(N)nc3=O)[C@H](O)[C@@H]2O)(C(=O)O)C[C@@H]1O (stereo partly drawn) [CMP-Neu5Ac9N3] the “Efficacy in clearing gonococcal colonization” value [3] was “equally efficacious; also recorded: as efficacious as CMP-Leg5,7Ac2” and the “First day with significantly lower CFU counts than saline control” value [3] was 2 days.

For CC(=O)N[C@H]([C@@H]1O[C@](OP(=O)(O)OC[C@H]2O[C@@H](n3ccc(N)nc3=O)[C@H](O)[C@@H]2O)(C(=O)O)C[C@H](O)[C@@H]1NC(C)=O)[C@H](C)O [CMP-Pse5,7Ac2], the “Utilization by Lst” value [9] is given as “not utilized by Lst”.

With [N-]=[N+]=N[C@@H]([C@H](O)[C@H](O)[C@@H](O)CC(=O)C(=O)O)[C@H](O)CO [Kdn7N3, 3,7-dideoxy-7-azido-D-glycero-D-galacto-nonulosonic acid] the “FH binding (fluorescence) relative to that seen with Neu5Ac substituted LOS” value [10, 15] was ~ 60% and ~ 62%.

With O=C(O)C(=O)C[C@H](O)[C@@H](O)[C@@H](O)[C@H](O)[C@H](O)CO [Kdn, 3-deoxy-D-glycero-D-galacto-nonulosonic acid] the “FH binding (fluorescence) relative to that seen with Neu5Ac substituted LOS” value [10, 15] was ~ 60% and ~ 62% and the “Decrease in FH binding fluorescence relative to Neu5Ac” value [10] was ~ 40%.

In the case of CC(=O)N[C@@H]([C@@H]1O[C@](O)(C(=O)O)C[C@H](O)[C@H]1NC(C)=O)[C@@H](C)O [Leg5,7Ac2], the “Utilization by Lst” value [9] is given as “utilized by Lst”, the “FH binding to gonococci with NulO capped LNnT LOS” value (shortened to “FH binding to gonococci”) [11] is given as “lack of detectable FH binding” and the “FH binding compared with unsialylated bacteria” value ([10]; F62 ΔlgtD grown with the CMP-NulO, NulO substituted LOS) is given as “did not bind FH above levels seen with unsialylated bacteria”. The “Effect of NulO incorporation into LOS on bacterial resistance to complement” value [12] was “did not enhance bacterial resistance to complement”.

For CC(=O)N[C@H]1[C@H]([C@H](O)[C@H](O)COC(C)=O)OC(O)(C(=O)O)C[C@@H]1O (stereo partly drawn) [Neu5,9Ac2], the “FH binding (fluorescence) relative to that seen with Neu5Ac substituted LOS” value [10, 15] was ~ 30% and the “Decrease in FH binding fluorescence relative to Neu5Ac” value [10] was ~ 70%.

In the case of CC(=O)N[C@H]1[C@H]([C@H](O)[C@H](O)CN=[N+]=[N-])OC(O)(C(=O)O)C[C@@H]1O (stereo partly drawn) [Neu5Ac9N3], the “Utilization by Lst” value [9] is listed as “utilized by Lst”, the “FH binding to gonococci” value [11] is listed as “lack of detectable FH binding” and the “Effect of NulO incorporation into LOS on bacterial resistance to complement” value [12] is listed as “did not enhance bacterial resistance to complement”.

In the case of CO[C@H](CO)[C@@H](O)[C@@H]1OC(O)(C(=O)O)C[C@H](O)[C@H]1NC(=O)CO (stereo partly drawn) [Neu5Gc8Me, reference compound], the “Utilization by Lst” value [9] is listed as “utilized by Lst” and the “FH binding to gonococci” value [11] is listed as “lack of detectable FH binding”.

In the case of O=C(CO)N[C@H]1[C@H]([C@H](O)[C@H](O)CO)OC(O)(C(=O)O)C[C@@H]1O (stereo partly drawn) [Neu5Gc, reference compound], the “Utilization by Lst” value [9] is given as “utilized by Lst” and the “FH binding to gonococci” value [11] is given as “no impact”.

For CC[C@H]1OC(=O)[C@@](C)(F)C(=O)[C@H](C)[C@@H](O[C@@H]2O[C@H](C)C[C@H](N(C)C)[C@H]2O)[C@](C)(OC)C[C@@H](C)C(=O)[C@H](C)[C@H]2N(CCCCn3cc(-c4cccc(N)c4)nn3)C(=O)O[C@]12C [Solithromycin, solithromycin], the “Non-inferiority versus ceftriaxone plus azithromycin” value ([13]; phase III trial) is listed as “failed to meet non-inferiority criteria”.

For C[C@@H]1CN2c3c(cc4c(N5C(=O)OC[C@@H]5C)noc4c3F)CC3(C(=O)NC(=O)NC3=O)[C@H]2[C@H](C)O1 [Zoliflodacin, zoliflodacin], the “Treatment of uncomplicated urogenital infections” value [13] is given as “appear promising” and the “Eradication of oropharyngeal infection” value [13] is given as “failures to eradicate oropharyngeal infection”.

For C=CC1=C(C(=O)O)N2C(=O)[C@@H](NC(=O)/C(=N\OCC(=O)O)c3csc(N)n3)[C@H]2SC1 [cefixime], the MIC ([14]; strain SD-1) is given as 0.125 µg/mL (≈ 0.276 µM).

In the case of CO/N=C(\C(=O)N[C@@H]1C(=O)N2C(C(=O)O)=C(CSc3nc(=O)c(=O)[nH]n3C)CS[C@H]12)c1csc(N)n1 [ceftriaxone], the MIC ([14]; strain CTX-r Spain) is listed as over 2 µg/mL, the MIC ([14]; strain H041 (WHO X)) is listed as 2 to 4 µg/mL and the MIC ([14]; strain SD-1) is listed as 0.094 µg/mL (≈ 0.169 µM). The MIC ([14]; strain UMNJ60_06UM (NJ-60)) was 0.38 µg/mL (≈ 0.685 µM).

For O=c1ccc2ncc(=O)n3c2n1C[C@H]3CN1CCC(NCc2cc3c(cn2)OCCC3)CC1 [gepotidacin], the “Treatment of uncomplicated urogenital infections” value [13] is listed as “appear promising” and the “Eradication of oropharyngeal infection” value [13] is listed as “failures to eradicate oropharyngeal infection”.

From paper PMC7321800 (Journal of immunology (Baltimore, Md. : 1950), 2020)
